Reference: ChEMBL document CHEMBL3576819, “Design, synthesis, biological evaluation and molecular docking studies of phenylpropanoid derivatives as potent anti-hepatitis B virus agents” (Eur J Med Chem, 2015)
pIC50: −log10 of the molar value.

Experiments:
Hepatitis B virus [1] = experiment: Antiviral activity against Hepatitis B virus infected in human HepG2.2.15 cells assessed as inhibition of HBeAg secretion at 150 uM after 3 days by ELISA; format: functional; conditions: HepG2 2.2.15, 72 h
How it was run: (§1)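 HepG2.2.15 cells (MEM, 10% FBS, 380 µg/ml G418) seeded at 1×10^5 cells/ml, held 24 h at 37 °C, then treated with various drug concentrations; medium with drug renewed every 3 d for up to 9 d. Culture medium sampled on days 3, 6 and 9, stored at -20 °C, and assayed for secreted antigen. Lamivudine as positive control; IC50 = 50% inhibition of secretion; means of at least two experiments.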

Hepatitis B virus [2] = experiment: Antiviral activity against Hepatitis B virus infected in human HepG2.2.15 cells assessed as inhibition of HBsAg secretion at 150 uM after 3 days by ELISA; format: functional; conditions: HepG2 2.2.15, 72 h; how it was run: as §1
Hepatitis B virus [3] = experiment: Antiviral activity against Hepatitis B virus infected in human HepG2.2.15 cells assessed as cell survival at 150 uM after 9 days (reference value: 100%); format: functional; conditions: HepG2 2.2.15, 216 h
How it was run: (§2)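 HepG2.2.15 cells (MEM, 10% FBS, 380 µg/ml G418, 37 °C, 5% CO2) seeded at 1×10^5 cells/ml, cultured 24 h, then exposed to various drug concentrations; drug-containing medium renewed every 3 d. OD read at 450 nm after 9 days; percent cell death calculated; CC50 = concentration killing 50% of cells. Means of at least two experiments.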

Hepatitis B virus [4] = experiment: Antiviral activity against Hepatitis B virus infected in human HepG2.2.15 cells assessed as inhibition of HBV DNA replication by real-time fluorescence quantitative PCR analysis; format: functional, organism-based; conditions: HepG2 2.2.15
Hepatitis B virus [5] = experiment: Antiviral activity against Hepatitis B virus infected in human HepG2.2.15 cells assessed as inhibition of HBeAg secretion by ELISA; format: functional, organism-based; conditions: HepG2 2.2.15; how it was run: as §1
Hepatitis B virus [6] = experiment: Antiviral activity against Hepatitis B virus infected in human HepG2.2.15 cells assessed as inhibition of HBV DNA copies per uL at 150 uM after 6 days by real-time fluorescence quantitative PCR analysis; format: functional; conditions: HepG2 2.2.15, 144 h
[7] = Selectivity index, ratio of CC50 for human HepG2.2.15 cells to IC50 for Hepatitis B virus infected in human HepG2.2.15 cells assessed as inhibition of HBeAg secretion; format: functional
How it was run: (§3)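 Selectivity index computed as CC50/IC50, with CC50 from cell death of HepG2.2.15 cells after 9 days of treatment (OD 450 nm) and IC50 from 50% inhibition of HBeAg or HBsAg secretion in the same cells; medium with drug renewed every 3 d.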

Hepatitis B virus [8] = experiment: Antiviral activity against Hepatitis B virus infected in human HepG2.2.15 cells assessed as inhibition of HBeAg secretion at 300 uM after 9 days by ELISA; format: functional; conditions: HepG2 2.2.15, 216 h; how it was run: as §1
Hepatitis B virus [9] = experiment: Antiviral activity against Hepatitis B virus infected in human HepG2.2.15 cells assessed as inhibition of HBsAg secretion at 37.5 uM after 6 days by ELISA; format: functional; conditions: HepG2 2.2.15, 144 h; how it was run: as §1
[10] = Selectivity index, ratio of CC50 for human HepG2.2.15 cells to IC50 for Hepatitis B virus infected in human HepG2.2.15 cells assessed as inhibition of HBsAg secretion; format: functional; how it was run: as §3
Hepatitis B virus [11] = experiment: Antiviral activity against Hepatitis B virus infected in human HepG2.2.15 cells assessed as inhibition of HBV DNA copies per uL at 37.5 uM after 6 days by real-time fluorescence quantitative PCR analysis; format: functional; conditions: HepG2 2.2.15, 144 h
Hepatitis B virus [12] = experiment: Antiviral activity against Hepatitis B virus infected in human HepG2.2.15 cells assessed as inhibition of HBeAg secretion at 150 uM after 9 days by ELISA; format: functional; conditions: HepG2 2.2.15, 216 h; how it was run: as §1
Hepatitis B virus [13] = experiment: Antiviral activity against Hepatitis B virus infected in human HepG2.2.15 cells assessed as inhibition of HBeAg secretion at 300 uM after 6 days by ELISA; format: functional; conditions: HepG2 2.2.15, 144 h; how it was run: as §1
Hepatitis B virus [14] = experiment: Antiviral activity against Hepatitis B virus infected in human HepG2.2.15 cells assessed as inhibition of HBsAg secretion at 300 uM after 9 days by ELISA; format: functional; conditions: HepG2 2.2.15, 216 h; how it was run: as §1
Hepatitis B virus [15] = experiment: Antiviral activity against Hepatitis B virus infected in human HepG2.2.15 cells assessed as cell survival at 300 uM after 9 days (reference value: 100%); format: functional; conditions: HepG2 2.2.15, 216 h; how it was run: as §2
Hepatitis B virus [16] = experiment: Antiviral activity against Hepatitis B virus infected in human HepG2.2.15 cells assessed as inhibition of HBV DNA copies per uL at 75 uM after 6 days by real-time fluorescence quantitative PCR analysis; format: functional; conditions: HepG2 2.2.15, 144 h
Hepatitis B virus [17] = experiment: Antiviral activity against Hepatitis B virus infected in human HepG2.2.15 cells assessed as cell survival at 37.5 uM after 9 days (reference value: 100%); format: functional; conditions: HepG2 2.2.15, 216 h; how it was run: as §2
Hepatitis B virus [18] = experiment: Antiviral activity against Hepatitis B virus infected in human HepG2.2.15 cells assessed as inhibition of HBV DNA copies per uL at 150 uM after 3 days by real-time fluorescence quantitative PCR analysis; format: functional; conditions: HepG2 2.2.15, 72 h
Hepatitis B virus [19] = experiment: Antiviral activity against Hepatitis B virus infected in human HepG2.2.15 cells assessed as inhibition of HBV DNA copies per uL at 300 uM after 3 days by real-time fluorescence quantitative PCR analysis; format: functional; conditions: HepG2 2.2.15, 72 h
Hepatitis B virus [20] = experiment: Antiviral activity against Hepatitis B virus infected in human HepG2.2.15 cells assessed as cell survival at 75 uM after 9 days (reference value: 100%); format: functional; conditions: HepG2 2.2.15, 216 h; how it was run: as §2
Hepatitis B virus [21] = experiment: Antiviral activity against Hepatitis B virus infected in human HepG2.2.15 cells assessed as inhibition of HBsAg secretion at 75 uM after 9 days by ELISA; format: functional; conditions: HepG2 2.2.15, 216 h; how it was run: as §1
Hepatitis B virus [22] = experiment: Antiviral activity against Hepatitis B virus infected in human HepG2.2.15 cells assessed as inhibition of HBsAg secretion at 37.5 uM after 3 days by ELISA; format: functional; conditions: HepG2 2.2.15, 72 h; how it was run: as §1
Hepatitis B virus [23] = experiment: Antiviral activity against Hepatitis B virus infected in human HepG2.2.15 cells assessed as inhibition of HBV DNA copies per uL at 300 uM after 6 days by real-time fluorescence quantitative PCR analysis; format: functional; conditions: HepG2 2.2.15, 144 h
Hepatitis B virus [24] = experiment: Antiviral activity against Hepatitis B virus infected in human HepG2.2.15 cells assessed as inhibition of HBeAg secretion at 37.5 uM after 6 days by ELISA; format: functional; conditions: HepG2 2.2.15, 144 h; how it was run: as §1
Hepatitis B virus [25] = experiment: Antiviral activity against Hepatitis B virus infected in human HepG2.2.15 cells assessed as inhibition of HBsAg secretion at 150 uM after 9 days by ELISA; format: functional; conditions: HepG2 2.2.15, 216 h; how it was run: as §1
Hepatitis B virus [26] = experiment: Antiviral activity against Hepatitis B virus infected in human HepG2.2.15 cells assessed as inhibition of HBeAg secretion at 75 uM after 6 days by ELISA; format: functional; conditions: HepG2 2.2.15, 144 h; how it was run: as §1
Hepatitis B virus [27] = experiment: Antiviral activity against Hepatitis B virus infected in human HepG2.2.15 cells assessed as inhibition of HBsAg secretion at 75 uM after 3 days by ELISA; format: functional; conditions: HepG2 2.2.15, 72 h; how it was run: as §1
Hepatitis B virus [28] = experiment: Antiviral activity against Hepatitis B virus infected in human HepG2.2.15 cells assessed as inhibition of HBeAg secretion at 37.5 uM after 9 days by ELISA; format: functional; conditions: HepG2 2.2.15, 216 h; how it was run: as §1
Hepatitis B virus [29] = experiment: Antiviral activity against Hepatitis B virus infected in human HepG2.2.15 cells assessed as inhibition of HBV DNA copies per uL at 75 uM after 3 days by real-time fluorescence quantitative PCR analysis; format: functional; conditions: HepG2 2.2.15, 72 h

SMILES | inhibition at 150 µM (Hepatitis B virus [1]) [%] | inhibition at 150 µM (Hepatitis B virus [2]) [%] | viability at 150 µM (Hepatitis B virus [3]) [%] | pIC50 (Hepatitis B virus [4]) | pIC50 (Hepatitis B virus [5]) | inhibition at 150 µM (Hepatitis B virus [6]) [%] | Ratio CC50/IC50 [7] | inhibition at 300 µM (Hepatitis B virus [8]) [%] | inhibition at 37.5 µM (Hepatitis B virus [9]) [%] | Ratio CC50/IC50 [10] | inhibition at 37.5 µM (Hepatitis B virus [11]) [%] | inhibition at 150 µM (Hepatitis B virus [12]) [%] | inhibition at 300 µM (Hepatitis B virus [13]) [%] | inhibition at 300 µM (Hepatitis B virus [14]) [%] | viability at 300 µM (Hepatitis B virus [15]) [%] | inhibition at 75 µM (Hepatitis B virus [16]) [%] | viability at 37.5 µM (Hepatitis B virus [17]) [%] | inhibition at 150 µM (Hepatitis B virus [18]) [%] | inhibition at 300 µM (Hepatitis B virus [19]) [%] | viability at 75 µM (Hepatitis B virus [20]) [%] | further results
O=C(/C=C/c1ccc2c(c1)OCO2)O/N=C/c1ccccn1 | 55.9 | 63.8 | 53.8 | 4.63 | 5.21 | 61.6 | 40.82 | 96.4 | 55.4 | 17.85 | 38.1 | 95.9 | 85.1 | 93 | 35.1 | 47.6 | 79.3 | 45.8 | 62.8 | 72.9 | inhibition at 75 µM (Hepatitis B virus [21]): 78.4%; inhibition at 37.5 µM (Hepatitis B virus [22]): 36.4%; inhibition at 300 µM (Hepatitis B virus [23]): 68.8%; inhibition at 37.5 µM (Hepatitis B virus [24]): 66.5%; inhibition at 150 µM (Hepatitis B virus [25]): 86.9%; inhibition at 75 µM (Hepatitis B virus [26]): 74.8%; inhibition at 75 µM (Hepatitis B virus [27]): 58%; inhibition at 37.5 µM (Hepatitis B virus [28]): 82.5%; inhibition at 75 µM (Hepatitis B virus [29]): 36.9%
COc1cc(/C=C/C(=O)O/N=C/c2ccccn2)cc2c1OCO2 | 45.5 | 41.2 | 82.8 | 4.02 | 4.14 | 44.8 | 8.85 | 82.6 | 25.3 | 10.27 | 26.9 | 65.3 | 75.4 | 81.3 | 67.2 | 39.2 | 101 | 34.9 | 41.1 | 94.2 | inhibition at 75 µM (Hepatitis B virus [21]): 65.8%; inhibition at 37.5 µM (Hepatitis B virus [22]): 17.2%; inhibition at 300 µM (Hepatitis B virus [23]): 52.9%; inhibition at 37.5 µM (Hepatitis B virus [24]): 22.7%; inhibition at 150 µM (Hepatitis B virus [25]): 70%; inhibition at 75 µM (Hepatitis B virus [26]): 42.3%; inhibition at 75 µM (Hepatitis B virus [27]): 27.2%; inhibition at 37.5 µM (Hepatitis B virus [28]): 30%; inhibition at 75 µM (Hepatitis B virus [29]): 28.6%
